Only some compounds are listed: those with a hit (about 5.2% of all), similar ones and a draw of the others.
AP ELISA ortho – alternative complement pathway inhibitors, primary screen, biochemical, ELISA, human serum, orthogonally pooled compounds. inhibition, % at 5 µM. actives 0.08% (n = 62,000). LPS-coated ELISA, C3 deposition; tested in compound mixtures. AID 1235, 2008;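 active means inhibition above 30% in each of the two pooled mixtures holding the compound, so the lower value exceeds 30%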;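 further: 0% = serum in Mg-EGTA without compound and 100% = EDTA serum blank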
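Medium: diluted human serum in Mg2+-EGTA GVB++. Assay system: human serum complement alternative pathway, C3 deposition onto LPS. Also added: Plate-bound LPS. Technique: Anti-C3 ELISA, OD 450 nm. Measure: percent inhibition. Incubation: 1 h at 37 °C. Dosing: 5 µM each compound, pools of ten, 50 µM per pool.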
WNV NS2B-NS3 inh – inhibitors of WNV NS2B-NS3 protease, primary screen, biochemical, fluorogenic substrate. Genome polyprotein (West Nile virus), P06935. fluorogenic substrate Ex360/Em465; active compounds read low. z-score (concentration not given with the values). actives 0.18% (n = 65,000); in the data active means z-score below about -3
tolC growth inh – growth inhibitors of E. coli tolC mutant, primary screen, strain BW25113 ΔtolC::kan, 384-well; AID 573, 2007; growth inhibition, % at 10 µM (by protocol); actives 2.2% (n = 65,000); OD615;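 active means growth inhibition at or above a cutoff equal to the mean over every tested compound plus 3 SD, cut at about 60% in these data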;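 further: growth measured after 20 h incubation at 37 °C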
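Assay system: tolC-deleted E. coli BW25113. Medium: kanamycin-containing LB broth (50 µg/mL). Dosing: 10 µM final, single dose. Timing: bacterial growth with compound for 20 h at 37 °C. Detection: A615 absorbance measurement. Read-out basis: growth inhibition in percent.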
M1 ag – M1 muscarinic receptor agonists, primary screen, CHO-M1 cells, Fluo-4 calcium, agonist mode; B-score at 10 µM; Muscarinic acetylcholine receptor M1; Fluo-4 calcium fluorescence; active compounds read high; actives 3% (n = 64,000); AID 626, 2007;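 active means fluorescence rise, raw or as B-score row- and column-corrected plate score, outside the 99.7% band of its plate's samples, either direction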
E coli WT exp – growth inhibitors of wild-type E. coli, primary screen, strain BW25113, expanded library, OD600; OD600 absorbance; growth inhibition, % at 100 µM; actives 0.15% (n = 98,000); AID 710, 2007;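 active means growth inhibition above about 50% at one test dose, limit read from the data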;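 further: growth measured after 20 h incubation at 37 °C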
M1 antag – antagonists of rat M1 muscarinic receptor | CHO-M1 cells, Fluo-4 calcium, ACh EC80 antagonist mode; active compounds read low | Muscarinic acetylcholine receptor M1 (Rattus norvegicus), P08482 | actives 3.4% (n = 64,000) | B-score at 10 µM;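 active means calcium fluorescence response, raw or row-and-column corrected B-score, differing from the plate sample mean either way at a set confidence level, mostly lower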
M1 ag confirm – rat M1 muscarinic receptor agonists, confirmation, CHO-M1 cells, Fluo-4 calcium, duplicate retest; shares compounds with M1 ag; Fluo-4 calcium fluorescence, agonist mode; actives lie on both sides; fluorescence change (max-min) at 10 µM; actives 19% (n = 1,700);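 active means fluorescence change differs from the solvent-only DMSO control mean at a set confidence level in both duplicate runs; inconclusive means differs from solvent-only control mean in just one of two runs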;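 further: an EC20 dose of acetylcholine follows compound addition during the same imaging run; raw fluorescence intensity difference in instrument units with no normalization to controls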
M4 ag counter – agonist activity at rat M4 receptor, confirmation, counter-screen for M1 allosteric modulator project, cell-based, agonist mode | shares compounds with M1 ag | CHO M4/Gqi5 cells, Fluo-4 calcium fluorescence; actives lie on both sides | fluorescence change (max-min) at 10 µM | actives 9% (n = 1,700) | AID 1741, 2009;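 active means fluorescence change differing from the plate's solvent-only control wells at 99.7% confidence in both duplicates, whether higher or lower; inconclusive means differs from solvent controls in only one of two duplicates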
Target sequence (P08485 whole entry, looked up): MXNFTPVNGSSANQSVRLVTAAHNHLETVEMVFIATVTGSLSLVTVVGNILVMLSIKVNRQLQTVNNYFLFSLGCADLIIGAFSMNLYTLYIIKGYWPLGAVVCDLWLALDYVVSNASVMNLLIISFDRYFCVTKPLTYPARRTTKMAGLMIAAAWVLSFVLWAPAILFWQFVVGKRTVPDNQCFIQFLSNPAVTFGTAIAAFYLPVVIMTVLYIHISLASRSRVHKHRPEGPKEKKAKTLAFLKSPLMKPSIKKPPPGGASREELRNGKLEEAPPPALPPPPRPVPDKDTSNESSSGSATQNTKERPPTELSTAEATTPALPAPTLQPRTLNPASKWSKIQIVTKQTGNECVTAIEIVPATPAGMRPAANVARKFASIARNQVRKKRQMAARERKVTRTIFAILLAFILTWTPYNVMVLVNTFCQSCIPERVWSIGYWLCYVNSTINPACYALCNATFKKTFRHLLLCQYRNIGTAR
M1 antag conf – rat M1 muscarinic receptor antagonists, confirmation, CHO cells, Fluo-4 calcium, duplicate | calcium response (max-min fluorescence) at 10 µM | shares compounds with M1 antag | ACh EC80 antagonism; active compounds read low | actives 43% (n = 1,700);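 active means calcium response below the same-plate mean of wells given acetylcholine alone at its 80%-effect dose, minus 3 SD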;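 further: raw fluorescence intensity difference in arbitrary instrument units and not normalized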
mGluR4 antag – human mGluR4 response to M1 antagonist hits, M1 allosteric modulator project, cell-based, antagonist mode, secondary assay 1. shares compounds with M1 antag. CHO-mGluR4 calcium flux, Fluo-4 fluorescence, glutamate EC80; active compounds read low. fluorescence response (max-min) at 10 µM. actives 0.9% (n = 1,700). AID 678, 2007;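 active means fluorescence response below the plate's average for near-maximal glutamate wells, less 3 SD of those wells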;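 further: raw unnormalized fluorescence span taken in the window right after glutamate addition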
Starred values were filed as active, the others as inactive; ? = inconclusive; . = no result shown.

SMILES	AP ELISA ortho	WNV NS2B-NS3 inh	tolC growth inh	M1 ag	E coli WT exp	M1 antag	M1 antag conf	mGluR4 antag	others
O=C(O)c1cc(-c2ccco2)nc2ccc(Br)cc12	3.3	-1.81	9.1	-2.53*	-1.0	-17.2*	659	231	M1 ag confirm=-2.48;M4 ag counter=5.08
CCNS(=O)(=O)c1ccc(NC(=O)Cc2ccc(F)cc2)cc1	18.8	-0.84	9.5	0.0564	15.0	-5.5*	561*	197
COc1ccc(-c2cn3c(C)c(C(=O)Nc4cccc(C)n4)sc3n2)cc1	8.1	-0.75	3.6	0.719	-8.0	1.09	.	.
CCOC(=O)c1ccc(NC(=O)c2ccc(CN3CCOCC3)cc2)cc1	12.1	-0.36	-14.2	1.57	-2.0	-7.29*	418*	259
CCOC(=O)c1nnn(-c2nonc2NC(C)=O)c1C	0.4	-0.1	-4.4	-0.32	-3.0	-0.898*	574*	178
CCCC(=Nc1ccc(N)cc1)C1=C(O)C(C(=O)OC)C(C)(C)CC1=O (stereo not given)	.	.	.	.	6.0	.	.	.
O=C1CC(N2CCN(C/C=C/c3ccccc3)CC2)C(=O)N1Cc1cccs1 (stereo not given)	8.9	1.56	3.9	0.965	5.0	-19.2*	22.9*	216
NC(Cc1ccc(Oc2ccc(O)cc2)cc1)C(=O)O (stereo not given)	17.1	0.2	7.2	0.438	.	0.174	.	.
Cn1c(N2CCN(c3ccccn3)CC2)nc2c1c(=O)n(Cc1ccc(Cl)cc1)c(=O)n2C	.	-0.87	5.9	0.707	-14.0	-2.17*	619	250
O=C(Cn1cnc2ccccc21)OCC(=O)N1CCc2ccccc2C1	10.3	-0.3	-21.6	-1.22	3.0	-1.75*	598	221
Cc1cccc(NC(=O)c2sc(NC(=O)c3ccco3)c(C#N)c2C)c1C	2.4	-0.01	5.3	-0.627	-17.0	-2.47*	612	229
N=c1c(C(=O)NCc2ccco2)cc2c(=O)n3ccccc3nc2n1Cc1ccccc1	13.6	0.14	25.3	-0.0835	-13.0	-2.96*	589*	206
N=c1c2c3c(sc2nc2n1CCCCC2)CCCCC3	6.2	-0.73	6.4	-3.29*	5.0	-18.5*	15.3*	281	M1 ag confirm=-23.7*;M4 ag counter=-36.9
Cc1onc(-c2c(F)cccc2Cl)c1C(=O)N1CCc2ccccc2C1	7.4	0.04	22.2	0.359	2.0	-3.19*	517	233
COCCSc1ccccc1C(=O)Nc1nncs1	-11.7	1.16	-3.5	-0.195	-4.0	0.000205	.	.
O=C(c1c(F)cccc1F)N(Cc1ccccn1)C1CCCC1	-7.8	0.24	-6.8	0.702	4.0	-0.349	.	.
COC(=O)c1c(NC(=O)CSc2nnc(Cn3nnc4ccccc43)n2C)sc(C)c1C	12.3	0.43	-11.7	1.3	-5.0	-2.35*	430*	255
O=C(NCc1ccco1)c1ccc2c(=O)n(Cc3ccco3)c(SCC(=O)N3CCCC3)nc2c1	18.7	-0.98	11.2	0.772	-4.0	-0.422	.	.
Cc1cccn2c(=O)c3cc(C(=O)NCc4cccnc4)c(=N)n(C(C)C)c3nc12	7.7	3.92	3.7	-1.24	8.0	-2.53*	579	259
CCOC(=O)Nc1ccc2c(c1)N(C(=O)N1CCN(C)CC1)c1ccccc1S2	5.4	0.5	64.9*	0.0412	5.0	-14.9*	14.4*	268
CCOC(=O)Nc1ccc2c(c1)Sc1ccccc1N2C(=O)CCN1CCOCC1	10.7	-0.75	12.6	1.44	2.0	-3.48*	317*	257
CC(C)(C)c1cc(C(=O)NCc2ccccc2)ccn1	22.7	-0.27	.	-1.97	1.0	-4.24*	679	217
CCCCC(=NCCO)C1=C(O)C(C(=O)OC)C(C)(C)CC1=O (stereo not given)	10.1	-0.56	-10.2	-0.0354	-3.0	-3.51*	674	202
CN1CCN(CCCNC(=O)Cn2ncc3c4ccccc4n(C)c3c2=O)CC1	-13.8	0.04	-13.4	1.23	-6.0	0.0141	.	.
Cc1ccc(CC2C(=O)N(c3ncccn3)C(=O)C2C)cc1 (stereo not given)	22.6	-0.19	-9.9	-3.69*	4.0	-7*	610	254	M1 ag confirm=-27.2;M4 ag counter=-33.9
SMILES	AP ELISA ortho	WNV NS2B-NS3 inh	tolC growth inh	M1 ag	E coli WT exp	M1 antag	M1 antag conf	mGluR4 antag	others
O=C(NCc1ccco1)C1c2ccccc2Oc2ccccc21	0.8	-0.93	4.5	-0.452	1.0	-5.38*	556	210
O=C(c1ccco1)N1CCN(/C(=N/S(=O)(=O)c2cccs2)c2ccccc2Cl)CC1	4.5	-0.39	-14.6	-0.315	-4.0	-0.192	.	.
COCCCn1c(=N)c(C(=O)NCc2ccc3c(c2)OCO3)cc2c(=O)n3cccc(C)c3nc21	-6.4	1.01	7.9	0.607	.	-7.13*	90.3*	204
CCCCn1nnnc1NCc1ccc(N2CCCC2)cc1	9.9	-0.22	2.5	-0.817	10.0	-3.75*	544	240
CCOC(=O)Nc1ccc2c(c1)N(C(=O)CN(CC)CC)c1ccccc1C=C2	11.8	-1.14	-2.4	0.111	1.0	-5.89*	28.2*	232
O=C(Cn1cc(C(F)(F)F)ccc1=O)N1CCN(S(=O)(=O)c2ccccc2)CC1	12.0	-0.28	-18.0	-0.129	2.0	0.317	.	.
CCOC(=O)c1c(NC(=O)c2cc(C3CC3)on2)sc2c1CCCC2	15.1	0.04	-0.8	-0.036	.	0.738	.	.
Clc1ccc(Cn2ncc3c(N4CCCC4)ncnc32)cc1	6.0	0.9	26.4	.	5.0	.	.	.
O=C(CC(c1ccccc1)c1ccccc1)OCn1nnc2ccccc2c1=O	.	.	.	.	-23.0	.	.	.
O=C(c1ccc(=O)oc1)N1CCN(C(c2ccccc2)c2ccccc2)CC1	.	-0.59	5.6	0.417	14.0	-2.68*	319*	236
COc1ccc(S(=O)(=O)N2CCC(C(=O)NCCC3=CCCCC3)CC2)cc1OC	8.6	-0.63	3.9	0.222	1.0	-0.469	.	.
COC(=O)CSc1nnc(CNS(=O)(=O)c2ccc(Cl)cc2)n1C	.	.	.	.	-1.0	.	.	.
CCCN1CCN(CCCNC(=O)c2cc3c(=O)n(C)c4ccccc4c3n2C)CC1	3.2	0.18	10.5	-3.06*	1.0	-4.27*	497	215	M1 ag confirm=?;M4 ag counter=-36.1

Bioassay records: PubChem, several laboratories
